Not all results are given here.
HKDC1 act: HKDC1 (human) hexokinase activation. recombinant HKDC1, G6PDH/diaphorase resazurin fluorescence; hits give low values. Q2TB90. actives 0.056% (n = 340,000). AID 493187. activity change, negative = activation, % at 20 µM;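 active = activation of 40% or more at 20 µM, a change of -40% or lower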
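Material – in-house human HKDC1 enzyme, G6PDH and diaphorase coupling enzymes · Input – HKDC1 at 5 µg/mL final · Buffer or medium – pH 8.0 Tris with MgCl2 · Dosing – single compound dose of 20 µM, 1% DMSO final · Incubation – 90 min, room temperature · Technique – resorufin fluorescence from 100 µM resazurin, NADP 1 mM, Ex 525/Em 613 nm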
An asterisk follows results filed as active.

SMILES | HKDC1 act
CCn1c2ccccc2c2nc3cc(S(=O)(=O)N4CCOCC4)ccc3nc21 | -60.6*
Cc1cc(SCC(=O)N/N=C/c2ccc(O)c(O)c2O)c(C)cc1Br | 44.5
Cc1c(C(=O)Oc2ccc(-c3cnc4ccccc4n3)cc2)cccc1[N+](=O)[O-] | -89.0*
COc1cccc(-n2c(N)c(C(=O)Nc3c(C)n(C)n(-c4ccccc4)c3=O)c3nc4ccccc4nc32)c1 | 35.7
Nc1nc(N2CCN(c3ccccn3)CC2)nc2ccccc12 | -57.6*
O=C(c1c[nH]c(C(=O)C(Cl)(Cl)Cl)c1)c1c(F)cccc1F | 37.5
Cc1ccc2cc(CCNC(=O)c3ccc(S(=O)(=O)N4CCCCC4)cc3)c(=O)[nH]c2c1 | 40.0
CCCc1nc2oc3c(OC)ncnc3c2c2c1COC(C)(C)C2 | 36.5
Cc1nc2c(O)c3c(c(O)c2nc1C)C1C=CC3CC1 | 82.0
CC(=O)n1cc(N(C(=O)CCl)c2ccc([N+](=O)[O-])cc2)c2ccccc21 | 48.4
COc1ccc(N2CCN(C(=O)CSc3nnc4c(C)cc5c(C)cc(C)cc5n34)CC2)cc1 | 42.9
Cc1ccc(N=c2ssnc2Cl)cc1 | -50.8*
O=C(/C=C/Sc1ccccc1)c1ccccc1 | 35.7
CCC(c1ccccc1)C(CC)c1cc(O)c(O)c(O)c1 (stereo not given) | 42.4
Cc1cc(O)c(-c2cc(O)c(C)cc2O)cc1O | 44.7
O=C1C=CC(=O)C(C2=C3C(=O)N(CCc4ccccc4)CC(=O)N3CCC2)=C1 | 63.1
O=C(O)c1ccc2c(=O)n(-c3ccccc3)c(=S)[nH]c2c1 | 84.2
O=S(=O)(O)c1ccc(O)c2cc(Nc3ccccc3)ccc12 | 64.6
Cc1cccc2c(N=NC(=O)c3ccc(NS(=O)(=O)c4cccs4)cc3)c(O)[nH]c12 | 36.0
CCC(C)C(N)C1=NC(C(=O)N[C@@H](CC(C)C)C(=O)N[C@H](CCC(=O)[O-])C(=O)N[C@H](C(=O)N[C@H]2CCCCNC(=O)[C@H](CC(N)=O)NC(=O)[C@@H](CC(=O)[O-])NC(=O)[C@H](Cc3cnc[nH]3)NC(=O)[C@@H](Cc3ccccc3)NC(=O)[C@H]([C@@H](C)CC)NC(=O)[C@@H](CCCN)NC2=O)[C@@H](C)CC)CS1.[Zn+2] (stereo not given in full) | 91.6
